The record followed here is ChEMBL document CHEMBL3877241 (J Med Chem, 2016).

Active and inactive are the calls of the source. The calls are words filed in the database; no cut-off is given here.

For orientation: inhibition means the relative decrease from the control value, in per cent. A word on the IC50: it is the concentration at which inhibition is half-maximal.

The test system of test [1] is HEL 92.1.7. The experiment in a line: Inhibition of colony formation in HEL 92.1.7 cells harboring JAK2 V617F mutant after 14 to 16 days. It counts as functional, cell-based. The settings on record: Homo sapiens. Summed up: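 HEL cells (200 cells/mL) mixed into methylcellulose semi-solid medium with inhibitor at various concentrations. Incubated 14-16 days, then colonies counted. Data given as mean ± SEM.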

In test [2] the target is High affinity nerve growth factor receptor (Homo sapiens, UniProt P04629). The experiment in a line: Inhibition of human NTRK1 (G475 to G790 residues) expressed in mammalian expression system assessed as residual activity at 100 nM by KINOMEScan assay relative to control. Summed up:
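DiscoveRx competition-binding panel of 97 kinases, measuring binding to the kinase ATP site rather than catalytic turnover. The test compound was run at a single 100 nM concentration. Results are given as % of control binding.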

The nature of test [3]: Antiproliferative activity against human KMS-12-BM cells after 48 hrs by CellTiter-Glo assay. It counts as functional, cell-based. (ATP-based viability assays read luminescence as a measure of living cells.)
The target in test [4] is T1, Protein deacetylase HDAC6 (Homo sapiens) (UniProt Q9UBN7).
T1 sequence (whole entry): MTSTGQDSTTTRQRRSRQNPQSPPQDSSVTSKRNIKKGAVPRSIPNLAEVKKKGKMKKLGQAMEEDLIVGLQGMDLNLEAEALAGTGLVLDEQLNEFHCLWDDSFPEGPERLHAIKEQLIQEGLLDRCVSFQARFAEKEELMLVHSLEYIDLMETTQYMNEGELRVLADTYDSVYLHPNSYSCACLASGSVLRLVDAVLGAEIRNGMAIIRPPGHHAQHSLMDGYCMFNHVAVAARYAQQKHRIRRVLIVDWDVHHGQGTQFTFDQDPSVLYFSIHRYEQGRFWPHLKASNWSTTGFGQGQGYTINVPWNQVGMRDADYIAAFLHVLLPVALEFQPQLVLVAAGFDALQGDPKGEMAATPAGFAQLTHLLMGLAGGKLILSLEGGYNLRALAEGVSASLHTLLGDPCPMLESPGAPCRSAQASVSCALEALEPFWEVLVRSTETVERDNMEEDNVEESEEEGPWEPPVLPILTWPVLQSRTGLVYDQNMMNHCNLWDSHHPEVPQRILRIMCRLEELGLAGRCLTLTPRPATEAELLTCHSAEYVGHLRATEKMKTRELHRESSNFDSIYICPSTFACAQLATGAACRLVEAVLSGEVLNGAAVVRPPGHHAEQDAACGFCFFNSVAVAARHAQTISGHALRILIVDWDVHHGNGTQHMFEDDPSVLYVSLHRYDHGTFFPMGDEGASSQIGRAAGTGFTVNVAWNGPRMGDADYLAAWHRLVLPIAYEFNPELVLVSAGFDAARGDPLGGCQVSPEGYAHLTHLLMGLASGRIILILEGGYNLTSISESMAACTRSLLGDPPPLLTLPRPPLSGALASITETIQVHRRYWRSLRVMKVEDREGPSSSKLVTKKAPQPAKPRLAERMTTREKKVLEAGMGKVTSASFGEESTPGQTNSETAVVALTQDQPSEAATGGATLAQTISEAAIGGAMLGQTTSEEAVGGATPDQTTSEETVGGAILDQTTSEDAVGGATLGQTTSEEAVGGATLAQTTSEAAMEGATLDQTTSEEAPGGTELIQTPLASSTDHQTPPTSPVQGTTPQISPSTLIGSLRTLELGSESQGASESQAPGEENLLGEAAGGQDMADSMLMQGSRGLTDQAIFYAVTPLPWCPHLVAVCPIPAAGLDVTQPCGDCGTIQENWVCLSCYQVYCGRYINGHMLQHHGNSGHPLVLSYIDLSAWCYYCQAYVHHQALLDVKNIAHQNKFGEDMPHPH
The experiment in a line: Inhibition of HDAC6 in human MOLM14 cells assessed as increase in acetylated tubulin level at 2 times antiproliferative IC50 after 16 to 48 hrs by immunoblot method. It counts as cell-based. The following applies: MOLM-14. Put shortly: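 KMS-12-BM or MOLM-14 cells (at least 3x10^6 per condition) treated at about 2x their proliferation IC50 in a time course of 0 to 48 h. Tubastatin (15 μM, 48 h) used as HDAC6 control. Lysates immunoblotted for acetyl-α-tubulin and acetyl-H3 (Lys9/Lys14); re-probed for α-tubulin and H3.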
(Immunoblotting shows a protein as a band on a membrane.)

For test [5], the target named is Tyrosine-protein kinase JAK2 (Homo sapiens, UniProt O60674). Put plainly: Inhibition of JAK2 in IL-6-stimulated human KMS-12-BM cells assessed as suppression of STAT3 phosphorylation at TY705 residue at 1.5 uM pretreated for 3 hrs followed by IL-6 stimulation by immunoblot method. Put shortly:
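Cells (at least 3x10^6 per condition; KMS-12-BM or MOLM-14) pretreated with compound for 3 h, then stimulated with IL-6 10 ng/mL for 15 min. Cells lysed, equal protein run on SDS-PAGE and transferred to PVDF. Immunoblotted for p-STAT3 (Tyr705), with membranes re-probed for total STAT3. Reference JAK2 inhibitor control at 2 µM (KMS-12-BM) or 0.1 µM (MOLM-14).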

In test [6] the target is Histone deacetylase 4 (Homo sapiens) (UniProt P56524). Put plainly: Inhibition of human recombinant N-terminal GST-tagged C-terminal His-tagged HDAC4 (627 to 1084 residues) expressed in insect cells at 10 uM preincubated with enzyme followed by acetyl-Lys(trifluoroacetyl)-AMC substrate addition measured after 2 hrs by fluorescence assay relative to control. Put shortly:
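HDAC enzyme in 50 mM Tris-HCl pH 8.0, 137 mM NaCl, 2.7 mM KCl, 1 mM MgCl2 was pre-incubated with compound dosed from DMSO. The reaction was started with the class IIa substrate acetyl-Lys(trifluoroacetyl)-AMC and run 2 h at 30 °C. Developer with trichostatin A stopped it, and fluorescence (Ex/Em 360/460 nm) was read at plateau. Single test concentration 10 µM.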

A short description of test [7]: cells. The test is classed as functional, cell-based. The following applies: Homo sapiens, HEL 92.1.7, 36 h.
Test [8] has as its system MOLM-14. Put plainly: Induction of apoptosis in human MOLM14 cells assessed as live cells at 0.75 uM after 48 hrs by Annexin-V FITC/propidium iodide staining based flow cytometry (reference value: 94 to 94.1%). It counts as functional. Put shortly: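 MOLM-14 cells treated 48 h at the stated concentrations; doxorubicin as positive control. Stained with Annexin V-FITC and propidium iodide and analysed by flow cytometry (at least 10,000 events). Gated quadrants: Annexin V−/PI− viable, Annexin V+/PI− early apoptotic, Annexin V+/PI+ late apoptotic.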
In general terms: A flow cytometer gives signals particle by particle.

Test [9] has as its target Histone deacetylase 1 (Homo sapiens, UniProt Q13547). Put plainly: Inhibition of full length human recombinant C-terminal FLAG/His-tagged HDAC1 (1 to 482 residues) expressed in sf21 cells preincubated with enzyme followed by fluorogenic Arg-His-Lys-Lys(Ac)-AMC substrate addition measured after 2 hrs by fluorescence assay.

Histone deacetylase 1, sequence (Q13547 whole entry, the tested form may be a part): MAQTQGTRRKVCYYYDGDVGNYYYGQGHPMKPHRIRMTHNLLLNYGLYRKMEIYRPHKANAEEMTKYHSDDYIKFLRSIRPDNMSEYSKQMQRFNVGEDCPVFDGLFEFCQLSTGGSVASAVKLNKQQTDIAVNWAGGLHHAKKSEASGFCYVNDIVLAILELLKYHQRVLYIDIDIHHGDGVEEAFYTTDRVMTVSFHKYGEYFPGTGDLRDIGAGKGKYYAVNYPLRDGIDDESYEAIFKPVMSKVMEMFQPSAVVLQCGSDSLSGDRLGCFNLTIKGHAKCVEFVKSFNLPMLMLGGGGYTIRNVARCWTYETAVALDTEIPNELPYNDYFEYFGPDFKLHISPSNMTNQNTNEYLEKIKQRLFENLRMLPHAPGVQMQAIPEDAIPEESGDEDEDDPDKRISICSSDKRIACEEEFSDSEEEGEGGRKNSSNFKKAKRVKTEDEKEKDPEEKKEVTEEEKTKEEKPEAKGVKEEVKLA
Tyrosine-protein kinase JAK2, sequence (O60674 whole entry): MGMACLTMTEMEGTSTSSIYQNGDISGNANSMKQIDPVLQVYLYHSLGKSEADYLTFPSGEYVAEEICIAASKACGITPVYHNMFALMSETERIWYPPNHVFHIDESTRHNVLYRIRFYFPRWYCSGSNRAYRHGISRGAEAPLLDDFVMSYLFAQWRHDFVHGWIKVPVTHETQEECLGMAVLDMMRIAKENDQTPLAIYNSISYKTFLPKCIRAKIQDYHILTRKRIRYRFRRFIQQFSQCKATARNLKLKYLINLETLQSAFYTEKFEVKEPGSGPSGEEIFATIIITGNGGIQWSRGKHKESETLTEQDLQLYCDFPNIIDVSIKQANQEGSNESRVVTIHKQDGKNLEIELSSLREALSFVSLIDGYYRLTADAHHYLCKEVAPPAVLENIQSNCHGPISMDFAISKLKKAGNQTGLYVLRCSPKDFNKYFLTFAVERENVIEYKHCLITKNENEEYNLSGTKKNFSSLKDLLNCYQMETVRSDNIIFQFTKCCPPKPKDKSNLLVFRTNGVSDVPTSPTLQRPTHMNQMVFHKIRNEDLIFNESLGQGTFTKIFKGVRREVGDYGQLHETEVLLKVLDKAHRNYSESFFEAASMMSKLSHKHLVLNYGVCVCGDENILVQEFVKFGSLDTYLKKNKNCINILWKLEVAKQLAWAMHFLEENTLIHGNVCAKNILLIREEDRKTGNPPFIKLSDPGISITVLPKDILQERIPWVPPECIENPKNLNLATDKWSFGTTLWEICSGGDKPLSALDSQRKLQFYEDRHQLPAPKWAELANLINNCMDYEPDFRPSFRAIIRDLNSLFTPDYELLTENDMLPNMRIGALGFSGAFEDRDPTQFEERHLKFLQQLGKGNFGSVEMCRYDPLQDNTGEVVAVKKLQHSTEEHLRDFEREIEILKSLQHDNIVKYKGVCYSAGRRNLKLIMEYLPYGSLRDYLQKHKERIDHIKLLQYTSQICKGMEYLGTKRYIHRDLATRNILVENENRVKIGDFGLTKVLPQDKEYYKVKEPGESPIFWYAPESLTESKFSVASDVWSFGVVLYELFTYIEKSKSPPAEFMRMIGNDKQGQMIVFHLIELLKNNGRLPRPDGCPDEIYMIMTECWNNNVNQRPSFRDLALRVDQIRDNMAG
Histone deacetylase 4 (Homo sapiens), sequence (P56524 whole entry, the tested form may be a part): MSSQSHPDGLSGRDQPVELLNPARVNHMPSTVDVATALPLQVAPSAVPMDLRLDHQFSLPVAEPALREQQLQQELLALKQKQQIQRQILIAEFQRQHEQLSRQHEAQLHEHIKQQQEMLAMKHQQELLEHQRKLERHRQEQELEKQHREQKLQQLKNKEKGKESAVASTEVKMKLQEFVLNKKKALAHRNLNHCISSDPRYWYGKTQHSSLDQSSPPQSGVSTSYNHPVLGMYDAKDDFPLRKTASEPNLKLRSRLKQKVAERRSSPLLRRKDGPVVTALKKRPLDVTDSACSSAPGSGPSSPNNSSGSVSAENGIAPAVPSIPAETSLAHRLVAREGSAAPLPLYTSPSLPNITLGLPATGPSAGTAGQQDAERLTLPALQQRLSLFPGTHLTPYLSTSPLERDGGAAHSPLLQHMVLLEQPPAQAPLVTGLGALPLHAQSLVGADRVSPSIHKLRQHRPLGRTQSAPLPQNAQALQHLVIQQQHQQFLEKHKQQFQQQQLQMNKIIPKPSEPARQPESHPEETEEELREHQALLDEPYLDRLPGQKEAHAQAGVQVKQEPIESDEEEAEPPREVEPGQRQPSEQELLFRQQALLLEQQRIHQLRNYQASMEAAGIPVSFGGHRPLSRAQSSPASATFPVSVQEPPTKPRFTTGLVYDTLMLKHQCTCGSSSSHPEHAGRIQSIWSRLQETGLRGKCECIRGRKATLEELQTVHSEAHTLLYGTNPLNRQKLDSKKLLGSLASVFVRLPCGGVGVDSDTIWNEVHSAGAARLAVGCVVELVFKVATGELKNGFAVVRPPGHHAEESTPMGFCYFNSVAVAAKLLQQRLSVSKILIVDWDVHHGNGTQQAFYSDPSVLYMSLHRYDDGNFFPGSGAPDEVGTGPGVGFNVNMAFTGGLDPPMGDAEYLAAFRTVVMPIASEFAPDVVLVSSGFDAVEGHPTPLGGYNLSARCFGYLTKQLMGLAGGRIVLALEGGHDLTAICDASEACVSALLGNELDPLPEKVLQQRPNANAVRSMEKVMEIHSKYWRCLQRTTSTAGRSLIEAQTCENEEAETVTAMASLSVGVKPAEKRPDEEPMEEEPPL
High affinity nerve growth factor receptor, sequence (P04629 33-796 limits assumed): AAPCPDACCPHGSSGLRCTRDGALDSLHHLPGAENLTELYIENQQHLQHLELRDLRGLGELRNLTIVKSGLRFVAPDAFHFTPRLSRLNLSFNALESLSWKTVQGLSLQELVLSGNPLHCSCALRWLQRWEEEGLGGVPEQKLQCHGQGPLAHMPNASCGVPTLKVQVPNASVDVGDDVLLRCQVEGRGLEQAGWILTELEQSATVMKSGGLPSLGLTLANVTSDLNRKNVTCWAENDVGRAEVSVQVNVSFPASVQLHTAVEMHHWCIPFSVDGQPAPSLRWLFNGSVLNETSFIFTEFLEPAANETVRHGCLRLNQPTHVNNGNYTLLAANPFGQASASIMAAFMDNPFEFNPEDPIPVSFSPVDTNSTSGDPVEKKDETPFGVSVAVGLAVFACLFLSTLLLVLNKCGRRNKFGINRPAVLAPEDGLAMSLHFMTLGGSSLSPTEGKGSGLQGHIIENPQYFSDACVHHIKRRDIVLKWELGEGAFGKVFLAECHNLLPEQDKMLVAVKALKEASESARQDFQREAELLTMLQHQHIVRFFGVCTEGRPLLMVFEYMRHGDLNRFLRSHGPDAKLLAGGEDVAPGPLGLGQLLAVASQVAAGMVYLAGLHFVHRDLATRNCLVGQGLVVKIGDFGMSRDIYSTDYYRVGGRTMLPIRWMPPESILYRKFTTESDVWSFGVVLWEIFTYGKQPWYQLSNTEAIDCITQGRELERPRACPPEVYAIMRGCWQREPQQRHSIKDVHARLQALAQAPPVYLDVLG

In the case of `O=C(CCCCCCOc1ccc2cc1COC/C=C/COCc1cccc(c1)-c1ccnc(n1)N2)NO`, the inhibition result in test [1] was “Dose-dependent effect”; in test [6] it was 8.6%. Besides, the Activity in test [2] worked out at 13%; in test [8] it was 81.7%. The IC50 in test [3] turned out to be 2110 nM; in [7], 940 nM; in [9] it was 222 nM. The inhibition entry in test [4] and in [5] was “Active” throughout.
